Bioassay records: PubChem BioAssay, several laboratories
ARNT-TACC3 inh: disrupts binding between human ARNT and TACC3 | inhibition, % at 9.99 µM | Q9Y6A5 | AlphaScreen His-ARNT PAS-B/GST-TACC3 binding, luminescence; TACC3 fragment carries E629A point mutation | actives 0.66% (n = 390,000);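 active = mean inhibition of replicates at least 50% and at least half of replicates each reaching 50%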;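 note: 0% = complete ARNT plus TACC3 wells and 100% = ARNT alone without TACC3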
RTF Ca sens inh: cardiac RTF calcium desensitization; IANBD-labeled cardiac RTF, Ca2+ fluorescence; inhibition, % at 7.15 µM; AID 493244; P19429+P45379; actives 0.12% (n = 340,000);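 active = inhibition above the mean inhibition of all tested compounds plus 3 SD, cut at about 17% in these data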;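 note: assay run at fixed EC70 calcium of 1.6 mM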
UCH37 DUB inh: human UCH37 deubiquitinating enzyme inhibition. Q9Y5K5. purified proteasome/UCH37, Ub-AMC cleavage fluorescence. inhibition, % (test concentration not listed). actives 0.33% (n = 330,000). AID 588478;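 active = mean inhibition over replicate wells above about 20%, limit read from the data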;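 note: 0% = compound-free wells with enzyme and 100% = wells lacking proteasome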
Target sequence (Q9Y5K5 whole entry, looked up): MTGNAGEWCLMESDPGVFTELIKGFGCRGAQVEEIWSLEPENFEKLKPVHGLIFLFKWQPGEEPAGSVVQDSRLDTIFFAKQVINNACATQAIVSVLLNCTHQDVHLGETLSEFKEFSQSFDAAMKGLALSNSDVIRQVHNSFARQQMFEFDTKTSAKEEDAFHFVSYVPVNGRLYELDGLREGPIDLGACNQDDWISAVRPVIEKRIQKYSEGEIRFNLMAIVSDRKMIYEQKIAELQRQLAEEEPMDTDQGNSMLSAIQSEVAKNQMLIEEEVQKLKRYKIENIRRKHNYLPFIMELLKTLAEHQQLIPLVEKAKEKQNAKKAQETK
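Assay system: Proteasome-bound UCH37. Buffer or medium: pH 7.4 Tris-HCl (50 mM) with ovalbumin, ATP-MgCl2, DTT. Incubation: 30 min preincubation with enzyme, 25 min cleavage at room temperature. Measured by: fluorescence, ex 355 nm, em 460 nm. Read-out basis: percent inhibition. Control set: wells without proteasome as full block, compound-free enzyme plus substrate as uninhibited.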
Efflux pump mplx: inhibitors of Candida antifungal efflux pumps expressed in yeast. inhibition, % at 10 µM. S. cerevisiae Candida pump triplex, Nile Red efflux. actives 0.44% (n = 330,000);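 active = plate passing quality check with inhibition over a set limit, or well fluorescence over plate mean plus 4 SD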;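 note: Nile Red retained in pooled yeast measured as flow cytometry median fluorescence; 0% = buffer negative control and 100% = Enniatin B positive control; higher means more Nile Red kept so more efflux inhibition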
cardiac RTF act: cardiac RTF calcium sensitization | P19429+P45379 | IANBD-labeled TnC RTF fluorescence at EC20 calcium; 0% EC20 calcium, 100% full calcium | activation, % at 7.2 µM | actives 0.24% (n = 340,000) | AID 493008;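 active = activation above the mean over all tested compounds plus 3 SD, cut at about 30% in these data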;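 note: rise in fluorescence read as greater calcium sensitivity of cardiac thin filaments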
SUMO Mot1 rescue: inhibitors of SUMOylation pathway: yeast Mot1-301 growth rescue; S. cerevisiae Mot1-301 growth rescue, ATP luminescence, 38.5C; percent above DMSO median, 100 means doubled; growth rescue, % at 18.8 µM; actives 1% (n = 320,000); AID 2716;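 active = every valid replicate shows activation above 250% relative to neutral control wells; inactive = the rest, any valid replicate at or below 250%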;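 note: OY570 slx delta 5 strain wells were the positive control but not used for scaling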
Starred values were filed as active, the others as inactive; i = inactive; · = not tested or not shown; + = active, no number. An excerpt weighted towards active compounds, which were near 2.1% of everything screened.

SMILES	ARNT-TACC3 inh	RTF Ca sens inh	UCH37 DUB inh	Efflux pump mplx	cardiac RTF act	SUMO Mot1 rescue
Cc1ccc2c(c1)[C@H]1[C@H](CO2)[C@H](c2ccccc2)[C@]2(C)C(=O)Nc3ccccc3C(=O)N12	-25	-3	0	0	6	341*
O=C(NCCCN1CCCCCC1)c1ccc2c(c1)NC(=O)C(N1CCOCC1)S2 (stereo not drawn)	1	1	22*	0	6	-29
N#CC1=C(N)SC(N)=C(C#N)C1c1cccc(Oc2ccccc2)c1	2	-71	6	0	37*	-20
COc1cccc(C2c3c(oc4ccccc4c3=O)C(=O)N2Cc2ccco2)c1 (stereo not drawn)	47*	-12	3	0	-1	143
NC(=O)CN1C(=O)C(=c2sc3nc(=O)c(Cc4ccccc4)nn3c2=O)c2ccccc21	·	·	5	·	·	·
Cc1nnc(NC(=O)c2ccc(S(=O)(=O)N3CCCCC3C)cc2)o1 (stereo not drawn)	51*	-13	3	0	1	-12
O=C(CNC(=O)c1ccc(S(=O)(=O)N2CCCC2)cc1)NN=Cc1ccco1	·	·	0	·	·	·
O=C(NC(C(=O)N/N=C/c1cc([N+](=O)[O-])ccc1O)c1n[nH]c(=O)c2ccccc12)c1ccccc1 (stereo not drawn)	68*	0	·	0	-1	-10
NC(=O)c1cc(NC(=O)c2ccc(NS(=O)(=O)c3cccs3)cc2)cc(C(N)=O)c1	35*	-3	1	0	5	49
O=c1c(O)c(-c2cccs2)oc2ccc(Cl)cc12	-4	-85	-11	0	36*	26
C/C(=N\NC(=O)C1CC1)c1ccccc1O	29	0	·	0	9	640*
CN1CCN(C(=O)c2ccc3ccccc3c2)CC1	-3	-5	1	0	-1	-15
Cc1c(Cl)cccc1NC(=S)NCc1ccco1	3	6	5	0	3	-4
Cc1ccc(S(=O)(=O)Nc2csc(C)c2C(=O)O)cc1	·	·	4	0	·	2
CN(C)CCCON=C(c1ccccc1)c1ccncc1	·	·	2	·	·	·
COc1ccc(CC(C)=NNC(=O)C2COc3ccccc3O2)cc1 (stereo not drawn)	·	·	2	·	·	·
Cc1ccc(Nc2ccc(C(N)=O)cc2[N+](=O)[O-])cc1C	-1	0	26*	0	0	6
O=C(NN=Cc1cccnc1)c1cccc(S(=O)(=O)N2CCCC2)c1	·	·	4	·	·	·
Cn1cc(C(Cc2ccccc2)=NO)c2ccccc21	·	·	0	·	·	·
Brc1ccc(-c2cn3nc4c(nc3n2)CCCC4)cc1	·	-22	-69	0	20	-4
CC(C)(C)OC(=O)C(C)(C)ON=C(C(=O)O)c1csc(N)n1	·	·	4	·	·	·
C=CCN1C(=O)/C(=C\C=C2\N(C)c3ccccc3C2(C)C)SC1=S	·	-31	-3	0	51*	3
O=C(C[C@H]1CC[C@H](NC(=O)c2ccccc2)[C@H](CO)O1)Nc1ccc(-c2ccccc2)cc1	-8	·	·	·	·	·
Cc1ccc(S(=O)(=O)N=C(c2ccccc2)N2CCOCC2)c(C)c1	·	·	0	·	·	·
Cc1cccc(-n2ccnc2CN2CCC(CO)(Cc3ccccc3)CC2)c1	-5	-2	2	0	1	643*
SMILES	ARNT-TACC3 inh	RTF Ca sens inh	UCH37 DUB inh	Efflux pump mplx	cardiac RTF act	SUMO Mot1 rescue
CC(=O)N(CC(C)(C)CC=C(C)C)c1ccccc1	·	·	·	0	·	638*
COc1ccc2cc(C=NNC(=O)c3ccc(CN(c4cccc(Cl)c4Cl)S(C)(=O)=O)cc3)c(Cl)nc2c1	·	·	-213	·	·	·
CCc1nnc(SCC(=O)N2CCCc3ccccc32)nc1CC	-9	12	1	0	-6	6
Cc1cccc2c1-c1sc(C(=O)Nc3ccccc3N3CCN(C)CC3)cc1CO2	45*	1	-22	0	-5	35
S=c1[nH]nc(COc2ccccc2)n1N=Cc1cccc(Br)c1	·	·	3	·	·	·
O=c1c(O)c(-c2cc(O)c(O)c(O)c2)oc2cc(O)cc(O)c12	45	7	6	0	-10	265*
COCCCNc1c2c3c(cccc3[nH]c1=O)C(=O)c1ccccc1-2	14	i	1	0	+	-16
NC(=O)NN=Cc1ccc(N2CCOCC2)s1	·	·	-2	·	·	·
Cc1cc(-c2ccccc2)nc(NN=Cc2ccc(O)cc2)n1	·	·	6	·	·	·
Cc1cccc(C(=O)Nc2cccc(C(=O)N/N=C/c3ccccn3)c2)c1	71*	-10	·	0	-3	-4
Cc1ccc2nc(Cl)c3nnnn3c2c1	-10	-3	·	0	3	382*
CC1=C(C(=O)Nc2cccnc2)C(c2cccnc2)n2nc(-c3cccs3)nc2N1 (stereo not drawn)	7	-1	0	0	-1	350*
O=C1/C(=C/c2ccc(N3CCCC3)cc2)NC(=S)N1C1CC1	-1	-152	1	0	56*	28
COc1cc(C=NNC(=O)/C(=C/c2ccccc2)CCO)ccc1O	·	·	4	·	·	·
C(=Nn1cnnc1SCc1ccccc1)c1ccco1	·	·	4	·	·	·
O=[N+]([O-])c1cccc(-c2nc(NCc3ccccc3)c3ccccc3n2)c1	-4	-8	4	0	-8	5
CC(C)n1c(N=Cc2ccccc2O)nc2ccccc21	·	·	0	·	·	·
O=C(NN=Cc1ccc(OC(=O)c2ccccc2Cl)cc1)c1cc(O)cc(O)c1	·	·	22*	·	·	·
CCOC(=O)c1c(C)oc2c1c(C=NCc1ccccn1)c(O)c1ccccc12	48*	-38	3	·	13	·
Cc1cc(Cl)cc(C)c1OCCCCN1CCOCC1	3	4	0	0	0	283*
COc1ccc(C2=CC(=O)CC(c3ccc(OC)cc3)C2)cc1 (stereo not drawn)	2	12	·	0	2	673*
C=CCn1c(Cc2nc3ccc(Cl)cc3[nH]2)n[nH]c1=S	36*	16	5	0	-4	4
COc1cc(C=NNC(N)=O)ccc1OCC(=O)Nc1cc(C)c(C)cc1Br	·	·	3	·	·	·
Cc1ccnc(N/C=C(\C#N)c2nc(-c3cccc(Br)c3)cs2)c1	4	-156	2	0	95*	20
CCN(CC)c1ccc2cc(C(=O)NCc3ccc(F)cc3)c(=N)oc2c1	-36	-82	·	0	267*	-11
